Test results as given in ChEMBL document CHEMBL1124747, “Properties of the nucleic acid photoaffinity labeling agent 3-azidoamsacrine” (J Med Chem, 1990).

Experiments:
[1] = Half-life was evaluated in water in the absence of light; assay type: ADME
[2] = Ability to block cleavage of AG/CT site in AluI enzyme with the light activated test compound, DNA ratio 1(no. of sites=16); += light activation
Method in brief: (§1)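 pBR322 plasmid mixed with drug at 0.015, 0.12 or 0.48 mM (drug:DNA 1:8, 1:1 or 4:1), equilibrated on ice 30 min in the dark in 5 mM potassium phosphate pH 5.5, then irradiated 1 h with a medium-pressure Hg lamp (<340 nm filtered); dark set kept as control. Digested overnight with 10× excess enzyme plus DTT; fragments resolved on 1.2% agarose in TBE.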

[3] = Ability to block cleavage of AG/CT site in AluI enzyme with the light activated test compound, DNA ratio 1:8(no. of sites=16); += light activation; method in brief: as §1
[4] = Ability to block cleavage of AG/CT site in AluI enzyme with the light activated test compound, DNA ratio 4(no. of sites=16); += light activation; method in brief: as §1
[5] = Ability to block cleavage of TTT/AAA site in DraI enzyme with the light activated test compound/DNA ratio 1:8(no. of sites=3); += light activation; method in brief: as §1
[6] = Ability to block cleavage of TTT/AAA site in DraI enzyme with the light activated test compound/DNA ratio 4(no. of sites=3); += light activation; method in brief: as §1
[7] = Ability to block cleavage of TTT/AAA site in DraI enzyme with the light activated test compound/DNA ratio 1(no. of sites=3); += light activation; method in brief: as §1
[8] = Ability to block cleavage of GG/CC site in HaeIII enzyme with the light activated test compound/DNA ratio 1(no. of sites=22); += light activation; method in brief: as §1
[9] = Ability to block cleavage of GG/CC site in HaeIII enzyme with the light activated test compound/DNA ratio 1:8(no. of sites=22); += light activation; method in brief: as §1
[10] = Ability to block cleavage of GG/CC site in HaeIII enzyme with the light activated test compound/DNA ratio 4(no. of sites=22); += light activation; method in brief: as §1
[11] = Ability to block cleavage of G/ANTC site in Hinf1 enzyme with the light activated test compound/DNA ratio 1(no. of sites=10); += light activation; method in brief: as §1
[12] = Ability to block cleavage of G/ANTC site in Hinf1 enzyme with the light activated test compound/DNA ratio 1:8(no. of sites=10); += light activation; method in brief: as §1
[13] = Ability to block cleavage of G/ANTC site in Hinf1 enzyme with the light activated test compound/DNA ratio 4(no. of sites=10); += light activation; method in brief: as §1
[14] = Ability to block cleavage of C/CGG site in HpaII enzyme with the light activated test compound/DNA ratio 1(no. of sites=26); += light activation; method in brief: as §1
[15] = Ability to block cleavage of C/CGG site in HpaII enzyme with the light activated test compound/DNA ratio 1:8(no. of sites=26); += light activation; method in brief: as §1
[16] = Ability to block cleavage of C/CGG site in HpaII enzyme with the light activated test compound/DNA ratio 4(no. of sites=26); += light activation; method in brief: as §1
[17] = Induction frequency for L5178Y cells was evaluated at dose 0.005 mg/mL in dark-I condition (expt-I); assay type: functional, Mus musculus
Method in brief: (§2)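 L5178Y suspension cells (3 × 10^6/mL, 5% CO2, 37 °C, shaking) exposed 20 h without activating enzyme; light arm irradiated 6.5 min (Hg lamp, <340 nm filtered). Cells washed, grown 24 h more and kept at 3 × 10^5/mL. Viability from 200 cells in soft agar; TFT (0.1 mg/mL) resistant colonies from 10^6 cells in triplicate dishes, counted at 10 days.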

[18] = Relative mutation induction for L5178Y cells was evaluated at dose 0.005 mg/mL in dark condition (expt-II); assay type: functional, Mus musculus; method in brief: as §2
[19] = Relative mutation induction for L5178Y cells was evaluated at dose 0.005 mg/mL in light condition (expt-II); assay type: functional, Mus musculus; method in brief: as §2
[20] = Relative toxicity against mammalian L5178Y cells at dose 0.005 mg/mL in dark condition (expt-II); assay type: functional, Mus musculus
Method in brief: (§3)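 L5178Y mouse cells in suspension, 3 × 10^6 cells/mL, were exposed for 20 h at 37 °C in a shaker at 150 rpm under 5% CO2, without an activating enzyme. Light arms were irradiated for 6.5 min with a medium-pressure Hg lamp filtered to remove light below 340 nm; dark arms were not. Toxicity was taken as the Coulter-counted density of treated cells versus solvent control.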

[21] = Relative toxicity against mammalian L5178Y cells at dose 0.005 mg/mL in light condition (expt-II); assay type: functional, Mus musculus; method in brief: as §3
[22] = Viability of L5178Y cells was evaluated at dose 0.005 mg/mL in dark condition (expt-II); assay type: functional, Mus musculus
Method in brief: (§4)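 L5178Y cells were exposed for 20 h at 3 × 10^6 cells/mL. Light arms then received 6.5 min of Hg-lamp irradiation filtered to remove light below 340 nm. Cells were washed twice in Fischer's medium, grown a further 24 h and held at 3 × 10^5 cells/mL. For viability, 200 cells were plated in soft-agar cloning medium in triplicate dishes, and colonies were counted by an automated counter after 10 days.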

[23] = Viability of L5178Y cells was evaluated at dose 0.005 mg/mL in light condition (expt-II); assay type: functional, Mus musculus; method in brief: as §4
[24] = Mutation frequency for L5178Y cells was evaluated at dose 0.005 mg/mL in dark-I condition (expt-I); assay type: functional, Mus musculus; method in brief: as §2
[25] = Mutation frequency for L5178Y cells was evaluated at dose 0.005 mg/mL in light-I condition (expt-I); assay type: functional, Mus musculus; method in brief: as §2
[26] = Mutation frequency for L5178Y cells was evaluated at dose 0.008 mg/mL in dark-II condition (expt-I); assay type: functional, Mus musculus; method in brief: as §2
[27] = Relative mutation induction for L5178Y cells was evaluated at dose 0.005 mg/mL in dark-I condition (expt-I); assay type: functional, Mus musculus; method in brief: as §2
[28] = Relative mutation induction for L5178Y cells was evaluated at dose 0.005 mg/mL in light-I condition (expt-I); assay type: functional, Mus musculus; method in brief: as §2
[29] = Relative mutation induction for L5178Y cells was evaluated at dose 0.008 mg/mL in dark-II condition (expt-I); assay type: functional, Mus musculus

half-life [1]: > 14 days
Blockage activity [2]: Light activation
Blockage activity [3]: Light activation
Blockage activity [4]: Light activation
Blockage activity [5]: Light activation
Blockage activity [6]: Light activation
Blockage activity [7]: Light activation
Blockage activity [8]: Light activation
Blockage activity [9]: Light activation
Blockage activity [10]: Light activation
Blockage activity [11]: Light activation
Blockage activity [12]: Light activation
Blockage activity [13]: Light activation
Blockage activity [14]: Light activation
Blockage activity [15]: Light activation
Blockage activity [16]: Light activation
Compound: COc1cc(NS(C)(=O)=O)ccc1Nc1c2ccccc2nc2cc(N=[N+]=[N-])ccc12.Cl
Induced frequency [17]: 319
Relative activity [18]: 124
Relative activity [19]: 28
Relative toxicity [20]: 65
Relative toxicity [21]: 65
Viability [22]: 37.7
Viability [23]: 35.7
Mutation frequency [24]: 427 10e6 F
Mutation frequency [25]: 434 10e6 F
Mutation frequency [26]: 565 10e6 F
Relative activity [27]: 53
Relative activity [28]: 30
Relative activity [29]: 23
